Data on 13 compounds can be found in ChEMBL document CHEMBL1141613, “Conception of myeloperoxidase inhibitors derived from flufenamic acid by computational docking and structure modification” (Bioorg Med Chem, 2008).

Assay [1] can be described thus: Hypochlorous acid scavenging activity at 2 uM by taurine assay. The assay is classed as functional. An outline of the steps: (§1)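 No enzyme; HOCl (60 μM) added to pH 7.4 phosphate buffer (10 mM phosphate/300 mM NaCl) with taurine (15 mM) and compound (0.5, 1, 2, 4 μM) at 37 °C. Catalase added after 5 min. Taurine chloramine quantified with 0.45 mM TNB.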
Assay [2] can be described thus: Hypochlorous acid scavenging activity at 0.5 uM by taurine assay. The assay is classed as functional. An outline of the steps:
as §1

Assay [3] is described as follows: LDL oxidation at 5 uM by ELISA.
Assay [4] deals with T1, Myeloperoxidase (Homo sapiens) (UniProt P05164).
T1 sequence (whole entry): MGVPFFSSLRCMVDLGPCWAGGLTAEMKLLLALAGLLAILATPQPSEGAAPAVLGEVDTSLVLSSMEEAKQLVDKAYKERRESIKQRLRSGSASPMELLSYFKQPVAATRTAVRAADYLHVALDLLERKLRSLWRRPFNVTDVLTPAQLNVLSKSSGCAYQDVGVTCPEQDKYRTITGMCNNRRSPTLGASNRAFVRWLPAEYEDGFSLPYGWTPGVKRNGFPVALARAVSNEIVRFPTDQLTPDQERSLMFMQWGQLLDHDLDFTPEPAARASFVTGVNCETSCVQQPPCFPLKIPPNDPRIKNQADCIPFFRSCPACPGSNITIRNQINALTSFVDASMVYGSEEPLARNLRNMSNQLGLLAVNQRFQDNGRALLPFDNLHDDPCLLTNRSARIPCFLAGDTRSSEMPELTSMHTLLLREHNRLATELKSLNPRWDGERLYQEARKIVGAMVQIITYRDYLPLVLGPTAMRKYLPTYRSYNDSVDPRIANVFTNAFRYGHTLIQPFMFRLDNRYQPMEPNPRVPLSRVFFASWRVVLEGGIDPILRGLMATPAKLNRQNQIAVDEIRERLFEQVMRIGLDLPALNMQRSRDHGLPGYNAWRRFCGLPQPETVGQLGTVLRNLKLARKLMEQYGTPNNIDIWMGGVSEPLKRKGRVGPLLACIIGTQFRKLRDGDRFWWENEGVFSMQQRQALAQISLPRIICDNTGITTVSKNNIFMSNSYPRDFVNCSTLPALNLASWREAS
The experiment in a line: Inhibition of chlorinating activity of recombinant myeloperoxidase at 1 uM by taurine assay. A digest of the protocol:
(§2)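 Recombinant MPO (~25 nM) in pH 7.4 phosphate (10 mM)/NaCl 300 mM with taurine (15 mM) and compound (0–20 μM) at 37 °C; started with H2O2 (100 μM), stopped after 5 min with catalase. Taurine chloramine measured with TNB. No inhibitor = 0%, no H2O2 = 100%. At least 3 determinations. IC50 from three-parameter sigmoid fit.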

In assay [5] the target is T1, Myeloperoxidase (Homo sapiens). The experiment in a line: Inhibition of chlorinating activity of recombinant myeloperoxidase at 0.5 uM by taurine assay. A digest of the protocol: as §2
Assay [6] in a line: Hypochlorous acid scavenging activity at 1 uM by taurine assay. The assay is classed as functional. An outline of the steps: as §1
Assay [7] can be described thus: LDL oxidation at 30 uM by ELISA.
A short description of assay [8]: LDL oxidation at 15 uM by ELISA. (An ELISA detects its analyte on a solid surface through an enzyme-linked reagent.)
For assay [9], the target named is T1, Myeloperoxidase (Homo sapiens). The assay can be described thus: Inhibition of chlorinating activity of recombinant myeloperoxidase at 2 uM by taurine assay. An outline of the steps: as §2
In assay [10] the target is T2, Myeloperoxidase (Homo sapiens, UniProt P05164).
T2 sequence (P05164 whole entry): T1 sequence (whole entry)
The experiment in a line: Inhibition of chlorinating activity of recombinant myeloperoxidase by taurine assay. The assay is classed as single protein format. A digest of the protocol:
as §2

The nature of assay [11]: Hypochlorous acid scavenging activity at 4 uM by taurine assay. The assay is classed as functional. A digest of the protocol:
as §1

A short description of assay [12]: LDL oxidation at 300 uM by ELISA.
Assay [13] addresses T1, Myeloperoxidase (Homo sapiens). The experiment in a line: Inhibition of chlorinating activity of recombinant myeloperoxidase at 4 uM by taurine assay. An outline of the steps: as §2

The structures appear in SMILES notation.

As a reminder, the inhibition is the share of the control response that was lost under treatment. The term IC50 denotes the concentration needed to halve the response being measured. On to `O=C(O)c1ccc([N+](=O)[O-])cc1Nc1cccc(C(F)(F)F)c1`, for which the Activity in assay [1] turned out to be 1%; in assay [2], 0%; in assay [6], 0%; in assay [11], 2%. Moreover, the level, % of control is 121% in assay [3], 135% in assay [7], 143% in assay [8] and 16% in [12]. Moreover, the inhibition in assay [4] worked out at 29%; in assay [5], 29%; in assay [9] it was 43%; in assay [13] it was 55%. The IC50 in [10] worked out at 5 µM.
Take `NCCCC(=O)Nc1ccc(C(=O)O)c(Nc2cccc(C(F)(F)F)c2)c1`: the Activity in assay [1] is 2%; in assay [2], 1%; in assay [6], 2%; in assay [11], 1%. Besides, the inhibition in assay [4] was 21%; in assay [5], 12%; in assay [9], 35%; in [13], 49%. In addition, the IC50 in [10] worked out at 5.5 µM.
In the case of `O=C(Nc1ccc(C(=O)O)c(Nc2cccc(C(F)(F)F)c2)c1)c1ccccc1`, the Activity in assay [1] was 0%; in assay [2], 1%; in assay [6] it was 0%; in assay [11], 2%. Moreover, the inhibition in [4] came to 15%; in assay [5] it was 11%; in [9], 25%; in assay [13], 35%. Further, in assay [10], the IC50 amounted to 58 µM.
On to `O=C(CCCO)Nc1ccc(C(=O)O)c(Nc2cccc(C(F)(F)F)c2)c1`, for which the Activity in assay [1] was -1%; in [2] it was 0%; in assay [6], 0%; in assay [11], 1%. The inhibition in assay [4] amounted to 12%; in assay [5], 8.5%; in assay [9], 12.2%; in assay [13], 20%. Also, the IC50 in assay [10] was greater than 100 µM.
As for `O=C(O)c1cc(Cl)ccc1Nc1cccc(C(F)(F)F)c1`, the Activity was 2% in [1], 1% in assay [2], 0.4% in [6] and 1% in [11]. Besides, the inhibition in assay [4] came out at 42%; in [5] it was 29%; in [9], 57%; in assay [13] it was 74%. Moreover, the IC50 in assay [10] came to 1.6 µM. Also, in assay [12], the level, % of control was found to be 112%.
For the compound `O=C(O)c1ccccc1Nc1cccc(C(F)(F)F)c1` [FLUFENAMIC ACID], the Activity in [1] turned out to be 1.6%; in assay [2], 2%; in [6], 1.1%; in assay [11] it was 1.7%. Further, the level, % of control is 97% in assay [3], 23% in assay [7], 82% in assay [8] and 10% in assay [12]. The inhibition was 40% in assay [4], 25% in assay [5], 52% in assay [9] and 64% in assay [13]. The IC50 in [10] turned out to be 1.8 µM.
Take `O=C(O)c1cc(F)ccc1Nc1cccc(C(F)(F)F)c1`: the Activity in assay [1] is 1.9%; in [2], 3.3%; in assay [6], 2%; in assay [11] it was 3%. In addition, the inhibition turned out to be 49% in [4], 37% in assay [5], 63% in [9] and 76% in [13]. Also, in assay [10], the IC50 was found to be 1.8 µM. This compound also registered a level, % of control in assay [12] of 9%.
In the case of `Nc1ccc(C(=O)O)c(Nc2cccc(C(F)(F)F)c2)c1`, the Activity was found to be 2% in assay [1], 1% in [2], 2% in assay [6] and 3% in [11]. Besides, the level, % of control was 79% in assay [3], 56% in assay [7], 70% in assay [8] and 29% in assay [12].
In the case of `O=C(O)c1cc(O)ccc1Nc1cccc(C(F)(F)F)c1`, the Activity in assay [1] was determined as 2.5%; in assay [2] it was 2%; in [6], 2%; in [11], 2%. Besides, in [12], the level, % of control was determined as 53%.
For `O=C(O)/C=C/C(=O)Nc1ccc(C(=O)O)c(Nc2cccc(C(F)(F)F)c2)c1`, the Activity was 0% in assay [1], -1% in assay [2], -1% in assay [6] and 2% in [11]. For the same compound, the inhibition was 0.6% in assay [4], 0.3% in assay [5], 0.1% in [9] and 0.3% in [13]. Moreover, the IC50 in assay [10] was greater than 100 µM.
Take `O=C(O)c1cc(Br)ccc1Nc1cccc(C(F)(F)F)c1`: the Activity in [1] was determined as 3%; in assay [2], 3%; in assay [6] it was 2%; in assay [11], 4.9%. Also, the inhibition amounted to 51% in [4], 36% in assay [5], 65% in [9] and 79% in assay [13]. Also, in [10], the IC50 amounted to 1.8 µM. This compound also had a level, % of control in assay [12] of 29%.
For the compound `O=C(O)c1cccc(Nc2cccc(C(F)(F)F)c2)c1C(=O)O`, the half-maximal inhibitory concentration (IC50) in [10] is greater than 100 µM.
On to `CC(=O)Nc1ccc(C(=O)O)c(Nc2cccc(C(F)(F)F)c2)c1`, for which the Activity in assay [1] worked out at 2%; in assay [2], 1%; in assay [6], 2%; in assay [11] it was 1%. Also, the level, % of control in assay [3] is 122%; in assay [7], 61%; in [8] it was 86%; in assay [12], 29%. Also, the inhibition amounted to 24% in assay [4], 12% in assay [5], 33% in assay [9] and 42% in assay [13]. In addition, the IC50 in assay [10] was found to be 14 µM.
